PglD inh – blocks C. jejuni PglD acetyltransferase activity. purified PglD enzyme, DTNB colorimetric CoA detection. inhibition, % at 12.5 µM. actives 0.098% (n = 360,000). AID 602405; in the data active = inhibition above about 16%, passing the limit was not always enough; inconclusive = no clear call, values can overlap the other calls
SR-BI DiI inh – blocks mouse SR-BI lipid uptake from DiI-HDL | Q61009 | ldlA[mSR-BI] CHO cells, DiI-HDL uptake fluorescence, 3 h | inhibition, % at 12.5 µM | actives 0.96% (n = 320,000);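 active = mean replicate inhibition of at least 70% and a set share of replicates each scoring 70 or more; inconclusive = meets just one of the two criteria; inactive = fails both criteria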;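 also: 0% = median of neutral control wells and 100% = median of positive control wells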
Target sequence (Q61009 whole entry, looked up): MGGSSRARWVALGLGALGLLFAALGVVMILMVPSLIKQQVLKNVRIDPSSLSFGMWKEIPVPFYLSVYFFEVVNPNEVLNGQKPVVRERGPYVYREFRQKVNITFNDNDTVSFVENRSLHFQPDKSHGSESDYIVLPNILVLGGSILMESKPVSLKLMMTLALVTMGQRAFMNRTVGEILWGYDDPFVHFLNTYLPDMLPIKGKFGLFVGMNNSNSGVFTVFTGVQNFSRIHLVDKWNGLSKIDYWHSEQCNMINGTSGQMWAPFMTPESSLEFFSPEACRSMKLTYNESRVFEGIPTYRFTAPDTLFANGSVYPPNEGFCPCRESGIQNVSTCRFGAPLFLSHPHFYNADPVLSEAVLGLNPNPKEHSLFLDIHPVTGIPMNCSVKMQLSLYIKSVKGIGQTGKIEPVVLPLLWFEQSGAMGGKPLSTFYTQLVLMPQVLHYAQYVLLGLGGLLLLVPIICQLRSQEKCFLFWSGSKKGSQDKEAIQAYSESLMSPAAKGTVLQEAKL
HIV Env fusion – blocks HIV Env-driven cell-cell fusion; HeLa-JRFL Env/CEM21 cell fusion, luciferase; inhibition, % at 12.3 µM; actives 1.1% (n = 360,000); AID 651610;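 active = mean replicate inhibition score of at least 50 and every replicate individually at or above 50; inconclusive = only one of the two criteria met; inactive = mean below 50 and not all replicates reaching 50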;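 also: 0% = plate neutral controls and 100% = maraviroc near 300 nM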
N-glyco inh – blocks N-linked glycosylation in D54 reporter cells; actives 0.23% (n = 360,000); D54 ERlucT glycosylation luciferase reporter, 24 h; percent of 100 nM tunicamycin response; reporter increase, % at 12.5 µM;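 active = mean luciferase reporter signal, scaled so untreated is 0 and the glycosylation-blocking control 100, at or above a set limit in every replicate; inconclusive = mean reaches the limit but not every replicate does; inactive = mean below the limit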;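 also: luciferase carries N-glycosylation sites so blocking glycosylation raises the light; 0% = median of neutral control wells and 100% = median of 100 nM tunicamycin wells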
SR-BI uptake up – enhances SR-BI lipid uptake from DiI-HDL; activation, % at 12.5 µM; CHO ldlA[mSR-BI] cells, DiI-HDL uptake fluorescence, 3 h; 100 = double the neutral-control signal; actives 0.096% (n = 320,000);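 active = mean replicate activation of at least 60% and every replicate at or above 60%; inconclusive = mean or all-replicate condition met, but not both; inactive = mean below 60% and not all replicates reaching 60%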;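 also: 0% = median plate neutral-control signal and 100% = twice that signal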
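System: CHO ldlA[mSR-BI] cells / Medium: HEPES-buffered (25 mM, pH 7.4) F12 plus 0.5% BSA / Probe or stimulus: labelled HDL, 10 µg/mL / Doses: single compound concentration, delivered by pin transfer / Schedule: 3 h, 37 °C / Measured by: DiI fluorescence, bottom read / Measure: cell-associated DiI fluorescence as measure of HDL uptake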
Rtt109 HAT inh – blocks Candida albicans Rtt109/Vps75 acetyltransferase activity | Q5AAJ8 | purified Rtt109/Vps75, ThioGlo CoA-SH fluorescence, 4 h | inhibition, % at 34.9 µM | actives 0.16% (n = 330,000) | AID 540336;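 active = inhibition of at least 50% in every replicate; inconclusive = best replicate reaches 50% inhibition but some replicates fall short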
DiI quencher – quenches DiI-HDL fluorescence, an SR-BI assay artifact. AC50, µM (highest dose often 35 µM), for inactives: top-dose activity change, negative = quenching. actives 20% (n = 470). shares compounds with SR-BI DiI inh. cell-free DiI-HDL fluorescence quenching, 30 min;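 active = quenching, a falling signal, with AC50 below a set limit tied to the top valid dose, actives reach about 32 µM in these data; inconclusive = no clear call, values can overlap the other calls; inactive = rising signal, and the rest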
Active calls of the source: *; ? = inconclusive; . = no result shown; [ ] = another dose, or the depositor's remark. An excerpt weighted towards active compounds, which were near 1.9% of everything screened.

SMILES | PglD inh | SR-BI DiI inh | HIV Env fusion | N-glyco inh | SR-BI uptake up | Rtt109 HAT inh | DiI quencher
CCCNC(=O)N(C)C[C@H]1Oc2cc(C#Cc3ccccn3)ccc2S(=O)(=O)N([C@@H](C)CO)C[C@H]1C | -5.6 | . | -10.6[16.7 µM] | . | . | . | .
CCCC(=O)Nc1nc(C)c(-c2csc(Nc3ccc(Cl)cc3)n2)s1 | -1.0 | 63.1 | -11.2 | -13.1 | -63.1 | 6.3 | .
C[C@H]1CN([C@@H](C)CO)S(=O)(=O)c2ccc(C#CC(C)(C)O)cc2O[C@@H]1CN(C)Cc1ccc(-c2ccccc2)cc1 | 0.1 | . | 45.7[16.7 µM] | . | . | . | .
CO[C@H]1CN(C)C(=O)c2ccc(NS(=O)(=O)c3cccc(F)c3)cc2OC[C@@H](C)N(C(=O)Cc2cccnc2)C[C@H]1C | -2.2 | . | . | . | . | . | .
C[C@H]1CN([C@@H](C)CO)C(=O)Cc2cc(NC(=O)CCCN(C)C)ccc2O[C@@H]1CN(C)C(=O)NC1CCCCC1 | -3.7 | . | . | . | . | . | .
COc1ccc(C(=O)Nc2nc(CC(=O)NCCc3ccccc3)cs2)cc1 | . | 41.9 | 8.3 | -2.3 | -41.9 | 0.8 | .
Cc1ccc(NS(=O)(=O)c2ccc(C(=O)NNC(=O)c3ccccc3O)cc2)cc1 | . | 120.2* | 7.4 | -3.3 | -120.1 | 12.9 | 0.457µM*
C[C@@H](NC(=O)C[C@@H]1C[C@H]2c3cc(NC(=O)CC4CC4)ccc3O[C@H]2[C@@H](CO)O1)c1ccccc1 | -3.3 | . | . | . | . | . | .
CCOc1ccc(NC(=O)CN2CCN(CC(=O)Nc3ccc(C(=O)OC)cc3)CC2)cc1 | -0.8 | 80.8* | . | -0.6 | -80.8 | 0.8 | -1.5%
CCOC(=O)N1CCN(CC(O)COC2CC(C)CCC2C(C)C)CC1 (stereo not given) | . | 77.8* | . | -0.6 | -77.8 | 5.0 | -4.3%
Cc1cc(C)nc(Nc2n[nH]c(-c3ccc(C(C)(C)C)cc3)n2)n1 | 9.7 | 108.1* | -6.7 | 2.8 | -108.1 | 2.6 | 10.7µM*
Cc1noc(C)c1S(=O)(=O)Nc1ccc2c(c1)C(=O)N([C@@H](C)CO)C[C@H](C)[C@H](CN(C)C(=O)CCCN(C)C)OCCCC[C@H](C)O2 | 5.1 | . | 5.0[16.7 µM] | . | . | . | .
C[C@@H]1CN([C@@H](C)CO)C(=O)c2cc(NC(=O)NC3CCCCC3)ccc2O[C@H]1CN(C)Cc1ccc(C(=O)O)cc1 | -3.4 | . | . | . | . | . | .
COc1ccccc1CN1CC[C@H]2[C@H](CO)Nc3ccc(C#Cc4ccccc4)cc3[C@H]21 | -14.0 | . | . | . | . | . | .
O=C(OCc1ccccc1)N1CCC2CC1c1cc(-c3ccc(F)cc3)ccc12 (stereo not given) | 2.8 | . | 8.0 | 0.0 | . | -6.2 | -3.5%
COc1cc([N+](=O)[O-])ccc1NC(=O)NCC1CCN(Cc2ccc(Cl)cc2)CC1 | 3.4 | 82.8* | 26.4 | -3.1 | -82.8 | -6.3 | -4.8%
c1ccc(Nc2nc(-c3ccccc3)nc3ccccc23)cc1 | -9.3 | 54.1 | 2.3 | -3.3 | -54.1 | 9.0 | .
CN(C[C@H](Cc1ccccc1)N(CCN(CCc1ccccc1)N=O)N=O)N=O | 4.7 | 14.9 | 33.3 | -1.4 | -14.9 | 1.2 | .
CCC(C)NC(=O)CN1C(=O)C(CC)Sc2ccccc21 (stereo not given) | -0.8 | -22.8 | -1.4 | 1.6 | 22.8 | 3.8 | .
CCC(C)C(=O)Nc1ccc([N+](=O)[O-])cc1OC (stereo not given) | -2.6 | 1.6 | -14.2 | 0.0 | -1.6 | 0.4 | .
COc1ccc(S(=O)(=O)N(C(=O)C(C)C)c2ccc3oc(=O)sc3c2)cc1 | 8.1 | 5.6 | . | 1.9 | -5.6 | 5.0 | .
CCCC(=O)NC(c1ccco1)c1cc(Cl)c2cccnc2c1O (stereo not given) | 2.9 | -14.9 | . | 0.5 | 14.9 | 0.9 | .
CCN(CC)c1nc(Nc2ccccc2)nc(Oc2ccc(=O)n(C)n2)n1 | -5.2 | 15.6 | 50.8 | 0.1 | -15.6 | -6.4 | .
COc1ccc(Cl)cc1-c1cc(C(=O)Nc2ccc(C)c(NS(C)(=O)=O)c2)[nH]n1 | 8.2 | . | 15.6 | 5.1 | . | . | .
Cc1ccsc1-c1nc(-c2ccccc2)c(-c2ccccc2)[nH]1 | -4.1 | 71.3* | -261.7 | -0.4 | -71.3 | -4.3 | 32.3µM*
SMILES | PglD inh | SR-BI DiI inh | HIV Env fusion | N-glyco inh | SR-BI uptake up | Rtt109 HAT inh | DiI quencher
COc1ccccc1CNC(=O)C[C@H]1C[C@H]2c3cc(NS(C)(=O)=O)ccc3O[C@H]2[C@H](CO)O1 | -2.5 | . | -3.2[16.7 µM] | . | . | . | .
COc1ccc(S(=O)(=O)N(C)C[C@H]2Oc3ccc(NC(=O)Nc4ccc5c(c4)OCO5)cc3C(=O)N([C@@H](C)CO)C[C@H]2C)cc1 | 0.4 | . | -14.4[16.7 µM] | . | . | . | .
CCOc1ccc(Nc2nc(N)c([N+](=O)[O-])c(NCc3ccccc3)n2)cc1 | 2.4 | 9.3 | -9.2 | -2.8 | -9.3 | -1.3 | .
COc1ccc(NC(=O)Nc2ccc3c(c2)C(=O)N([C@@H](C)CO)C[C@H](C)[C@@H](CN(C)C(=O)NC(C)C)O3)cc1 | 0.8 | . | -22.5[16.7 µM] | . | . | . | .
C=C1CCN([C@@H](CC(C)C)C(=O)NCc2ccccc2)S(=O)(=O)c2ccccc21 | -1.1 | -5.2 | 22.6 | -0.2 | 5.2 | -0.3 | .
C[C@H](CO)N1C[C@H](C)[C@H](CN(C)S(=O)(=O)c2ccc(Oc3ccccc3)cc2)OCc2cn(nn2)CCCC1=O | -1.7 | . | . | . | . | . | .
CN(C)C(=O)[C@@H]1[C@@H](CO)[C@@H]2Cn3c(ccc(C4=CCCC4)c3=O)[C@@H]2N1C(=O)Cc1cccnc1 | 0.5 | . | . | . | . | . | .
COc1cc(-c2nnn(Cc3ccccc3C)n2)cc(OC)c1OC | -1.4 | 101.1* | -5.9 | 3.5 | -101.1 | 2.6 | 2.0%
Cc1c(C(=O)OCC2CCCO2)[nH]c2c1C(=O)CC(c1ccco1)C2 (stereo not given) | -0.5 | 52.5 | . | 15.8 | -52.5 | 12.4 | -10.2%
Cc1ccc(CCNC(=O)C2CCN(C(=O)c3sccc3-n3cccc3)CC2)cc1 | . | 49.7 | . | -2.4 | -49.7 | -0.7 | -2.1%
CO[C@@H]1CC[C@H]2CCOc3ccc(C#N)cc3C(=O)N(C)C[C@H](C)C(=O)N(C)C[C@@H]1O2 | -1.2 | . | -6.8[16.7 µM] | . | . | . | .
O=C(NCc1ccccc1)[C@@H]1N[C@@H]2c3ccc(-c4ccccc4)c(=O)n3C[C@@H]2[C@H]1CO | -2.6 | . | . | . | . | . | .
COc1ccc(OC)c2[nH]c(C(=O)N3CCC(C(=O)O)CC3)cc12 | 6.1 | 74.7* | -3.3 | 0.4 | -74.7 | -0.1 | -3.9%
C[C@@H]1CN([C@@H](C)CO)C(=O)c2cc(-c3ccccc3F)cnc2O[C@@H]1CN(C)C(=O)C1CCOCC1 | 3.6 | . | -1.0[16.7 µM] | . | . | . | .
C/C=C/c1cnc2c(c1)C(=O)N([C@@H](C)CO)C[C@@H](C)[C@H](CN(C)C(=O)NC1CCCCC1)O2 | 0.2 | . | -15.6[16.7 µM] | . | . | . | .
COc1cccc(-c2csc(N3CCN(C(=S)Nc4cccc(Cl)c4)CC3)n2)c1 | 2.9 | 78.8* | . | -3.4 | -78.8 | -0.7 | -5.8%
C/C=C/c1ccc2c(c1)O[C@H](CN(C)CC1CCOCC1)[C@H](C)CN([C@H](C)CO)S2(=O)=O | 0.3 | . | 4.7[16.7 µM] | . | . | . | .

Bioassay records: PubChem, Broad Institute
